Data reported in PMC6639057 (Investigational new drugs, 2018).
“Also recorded” adds a separate entry of the source. Marks after values point to notes of the source that are not given here.

Key:
advanced solid tumors = assay: Tumor response, dose-escalation cohorts; type: in vivo, human; conditions: for Best overall response: Complete response / Best overall response: Partial response / Best overall response: Progressive disease / Best overall response: Stable disease / Best overall response: Unable to evaluate: Central read, RECIST 1.1
Method in brief: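 Adults with refractory advanced solid tumours took the drug orally once each morning on days 1–4 of 14-day cycles, fasting from 2 h predose (water only) until 1 h postdose. Doses were 1–30 mg (and 25 mg) without G-CSF, or 30–50 mg with subcutaneous G-CSF (300 or 480 µg daily). Scans were read centrally by RECIST 1.1 and locally by RECIST 1.0, with GCIG criteria for ovarian tumours.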

[1] = test system: cell lines from a variety of tumor types including several that were resistant to paclitaxel; conditions: preclinical; cited from earlier work
Plasma pharmacokinetics = type: in vivo, human; conditions: for AUC(0-t): 40 mg, Mean AUC24h, 40 mg once daily, dose expansion
[2] = test system: xenografts of diverse tumor types that were resistant to either docetaxel or paclitaxel; conditions: mouse models; cited from earlier work
p-histone H3 = conditions: not measured in this study; no reference given; cited from earlier work
[3] = test system: patients with advanced solid tumors; assay: Dose-limiting toxicities and maximum tolerated dose, dose-escalation phase; type: in vivo
[4] = test system: TNBC cell lines and xenografts; conditions: in combination with ixabepilone; cited from earlier work
[5] = test system: breast cancer cell lines with TP53 loss of function mutations; conditions: cited from earlier work
[6] = test system: taxane-resistant triple-negative breast cancer; assay: Tumor response, dose-expansion TNBC cohort; type: in vivo, human
[7] = escalation 30 mg + G-CSF (n = 6)
[8] = escalation 35 mg + G-CSF (n = 3)
[9] = escalation 40 mg + G-CSF (n = 11)
[10] = escalation 50 mg + G-CSF (n = 4)
[11] = escalation 1, 2, 4, 8 mg (n = 4)
[12] = Central read, RECIST 1.1, expansion 40 mg + G-CSF, TNBC (n = 14)
[13] = Local read, RECIST 1.0, expansion 40 mg + G-CSF, TNBC (n = 14)

For `Cc1csc(-c2nnc(Nc3ccc(Oc4ncccc4-c4ccnc(N)n4)cc3)c3ccccc23)c1` [AMG 900], the “Duration of stable disease, one patient with medullary thyroid cancer” value (advanced solid tumors; 24 mg) was greater than 3.5 years, the “Tumor response, one patient with clear-cell endometrial cancer” value (advanced solid tumors; 30 mg + G-CSF) was “partial response per RECIST 1.0 (local read) that was not confirmed per RECIST 1.1 (central read)” and the “Tumor response, one patient with ovarian cancer” value (advanced solid tumors; 30 mg, RECIST 1.1 and GCIG criteria (central read)) was “partial response”. For the same compound, the “Best overall response: Complete response” value (advanced solid tumors; escalation 16 mg (n = 3)) was 0 Patients (%), the “Best overall response: Partial response” value (advanced solid tumors; escalation 16 mg (n = 3)) was 0 Patients (%) and the “Best overall response: Progressive disease” value (advanced solid tumors; escalation 16 mg (n = 3)) was 0 Patients (%). The “Best overall response: Stable disease” value (advanced solid tumors; escalation 16 mg (n = 3)) was 2 (67) Patients (%), the “Best overall response: Unable to evaluate” value (advanced solid tumors; escalation 16 mg (n = 3)) was 1 (33) Patients (%) and the “Best overall response: Complete response” value (advanced solid tumors; escalation 24 mg (n = 6)) was 0 Patients (%). For the same compound, the “Best overall response: Partial response” value (advanced solid tumors; escalation 24 mg (n = 6)) was 0 Patients (%), the “Best overall response: Progressive disease” value (advanced solid tumors; escalation 24 mg (n = 6)) was 1 (17) Patients (%) and the “Best overall response: Stable disease” value (advanced solid tumors; escalation 24 mg (n = 6)) was 5 (83) Patients (%). For the same compound, the “Best overall response: Unable to evaluate” value (advanced solid tumors; escalation 24 mg (n = 6)) was 0 Patients (%), the “Best overall response: Complete response” value (advanced solid tumors; escalation 25 mg (n = 7)) was 0 Patients (%) and the “Best overall response: Partial response” value (advanced solid tumors; escalation 25 mg (n = 7)) was 0 Patients (%). For the same compound, the “Best overall response: Progressive disease” value (advanced solid tumors; escalation 25 mg (n = 7)) was 1 (14) Patients (%), the “Best overall response: Stable disease” value (advanced solid tumors; escalation 25 mg (n = 7)) was 4 (57) Patients (%) and the “Best overall response: Unable to evaluate” value (advanced solid tumors; escalation 25 mg (n = 7)) was 2 (29) Patients (%). The “Best overall response: Complete response” value (advanced solid tumors; escalation 30 mg (n = 6)) was 0 Patients (%), the “Best overall response: Progressive disease” value (advanced solid tumors; escalation 30 mg (n = 6)) was 1 (17) Patients (%) and the “Best overall response: Stable disease” value (advanced solid tumors; escalation 30 mg (n = 6)) was 3 (50) Patients (%). The “Best overall response: Unable to evaluate” value (advanced solid tumors; escalation 30 mg (n = 6)) was 1 (17) Patients (%), the “Best overall response: Partial response” value (advanced solid tumors; escalation 30 mg (n = 6), patient also had a response by GCIG CA 125 criteria) was 1 (17)^b Patients (%) and the “Best overall response: Complete response” value (advanced solid tumors; [7]) was 0 Patients (%). For the same compound, the “Best overall response: Partial response” value (advanced solid tumors; [7]) was 0 Patients (%), the “Best overall response: Progressive disease” value (advanced solid tumors; [7]) was 3 (50) Patients (%) and the “Best overall response: Stable disease” value (advanced solid tumors; [7]) was 3 (50) Patients (%). The “Best overall response: Unable to evaluate” value (advanced solid tumors; [7]) was 0 Patients (%), the “Best overall response: Complete response” value (advanced solid tumors; [8]) was 0 Patients (%) and the “Best overall response: Partial response” value (advanced solid tumors; [8]) was 0 Patients (%). For the same compound, the “Best overall response: Progressive disease” value (advanced solid tumors; [8]) was 2 (67) Patients (%), the “Best overall response: Stable disease” value (advanced solid tumors; [8]) was 1 (33) Patients (%) and the “Best overall response: Unable to evaluate” value (advanced solid tumors; [8]) was 0 Patients (%). For the same compound, the “Best overall response: Complete response” value (advanced solid tumors; [9]) was 0 Patients (%), the “Best overall response: Partial response” value (advanced solid tumors; [9]) was 0 Patients (%) and the “Best overall response: Progressive disease” value (advanced solid tumors; [9]) was 2 (18) Patients (%). The “Best overall response: Stable disease” value (advanced solid tumors; [9]) was 7 (64) Patients (%), the “Best overall response: Unable to evaluate” value (advanced solid tumors; [9]) was 2 (18) Patients (%) and the “Best overall response: Complete response” value (advanced solid tumors; [10]) was 0 Patients (%). The “Best overall response: Partial response” value (advanced solid tumors; [10]) was 0 Patients (%), the “Best overall response: Progressive disease” value (advanced solid tumors; [10]) was 0 Patients (%) and the “Best overall response: Stable disease” value (advanced solid tumors; [10]) was 2 (50) Patients (%). The “Best overall response: Unable to evaluate” value (advanced solid tumors; [10]) was 2 (50) Patients (%), the “Best overall response: Complete response” value (advanced solid tumors; [11]) was 0 Patients (%) and the “Best overall response: Partial response” value (advanced solid tumors; [11]) was 0 Patients (%). The “Best overall response: Progressive disease” value (advanced solid tumors; [11]) was 2 (50) Patients (%), the “Best overall response: Stable disease” value (advanced solid tumors; [11]) was 2 (50) Patients (%) and the “Best overall response: Unable to evaluate” value (advanced solid tumors; [11]) was 0 Patients (%). The Progressive disease (advanced solid tumors; dose-escalation phase (12 patients of 50)) was 24%, the “Stable disease (best response)” value (advanced solid tumors; dose-escalation phase, RECIST 1.1 (29 patients of 50)) was 58% and the “Proliferation of tumor cell lines” value [1] was “inhibited the proliferation”. For the same compound, the “Accumulation based on AUC8h” value (Plasma pharmacokinetics; cycle 1 day 1 to cycle 1 day 4, all dose cohorts) was less than 2 fold, the Tmax (Plasma pharmacokinetics; human, plasma, oral) was 1 to 3 h and the half-life (Plasma pharmacokinetics; human, plasma, oral) was 6 to 9 h. It also gave an AUC(0-t) (Plasma pharmacokinetics; human, plasma, oral, CRPC) of 7700 ng·h/mL, an AUC(0-t) (Plasma pharmacokinetics; human, plasma, oral, TNBC) of 10600 ng·h/mL and an AUC(0-t) (Plasma pharmacokinetics; human, plasma, oral, ovarian cancer cohort) of 12900 ng·h/mL. For the same compound, the “Mean exposure (AUC24h) versus dose” value (Plasma pharmacokinetics; oral, 1 to 50 mg) was “increased as the dose increased”, the Growth of xenografts [2] was “inhibited growth” and the “50% inhibitory concentration for the in vivo inhibition of p-histone H3” value (p-histone H3) was 273 ng/mL. The DLTs overall ([3]; in vivo) was “nine DLTs were reported in eight patients”, the “Maximum tolerated dose (MTD) and recommended phase 2 dose” value ([3]; with G-CSF, daily, 4 days on, 10 days off) was 40 mg and the “Maximum tolerated dose (MTD)” value ([3]; with G-CSF, oral, 4 days on/10 days off) was 40 mg/day. The “Maximum tolerated dose (MTD)” value ([3]; without G-CSF, daily, 4 days on, 10 days off) was 25 mg, the “Maximum tolerated dose (MTD)” value ([3]; without G-CSF, oral, 4 days on/10 days off) was 25 mg/day and the “Growth of TNBC cell lines and xenografts” value [4] was “inhibited growth”. The “Sensitivity to AMG 900 compared with cell lines without such mutations” value [5] was “greater sensitivity”, the “Tumor response, one patient with TNBC” value ([6]; 40 mg + G-CSF, RECIST 1.0 (local read)) was “partial response per RECIST 1.0 (local read) that was not confirmed per RECIST 1.1 (central read)” and the “Progression-free survival, median (80% CI)” value ([6]; Central read, RECIST 1.1, Kaplan-Meier, expansion 40 mg + G-CSF, TNBC (n = 14)) was 7.6 (4.1–23.6) weeks. The “Best overall response: Complete response” value [6, 12] was 0 Patients (%), the “Best overall response: Not evaluable (postbaseline scan not readable)” value [6, 12] was 3 (21) Patients (%) and the “Best overall response: Partial response” value [6, 12] was 0 Patients (%). For the same compound, the “Best overall response: Progressive disease” value [6, 12] was 4 (29) Patients (%), the “Best overall response: Stable disease” value [6, 12] was 7 (50) Patients (%) and the “Best overall response: Complete response” value [6, 13] was 0 Patients (%). For the same compound, the “Best overall response: Not evaluable (postbaseline scan not readable)” value [6, 13] was 3 (21) Patients (%), the “Best overall response: Partial response” value [6, 13] was 1 (7) Patients (%) and the “Best overall response: Progressive disease” value [6, 13] was 5 (36) Patients (%). The “Best overall response: Stable disease” value [6, 13] was 5 (36) Patients (%), the Objective responses ([6]; RECIST 1.1 (central read), TNBC) was “No objective responses; also recorded: No patients with TNBC had an objective response” and the “Died or had progressive disease” value ([6]; RECIST 1.1 (central read), TNBC (7 of 14)) was 50.0%. For the same compound, the “Stable disease as best overall tumor response” value ([6]; RECIST 1.1, TNBC (7 of 14)) was 50.0%.
